# Experimental data as given in the M2OR odorant receptor database.
# What was measured:
# Conditions in all cases: stereoisomer not certain
# [1] = system: OR2C1
# How it was run: (§1)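 Values were gathered from published papers (main text and supplementary material), with extra details requested from the original authors when needed, and checked for typos and inconsistencies. Each receptor–molecule pair is called responsive (active) if the original authors judged the measured signal statistically different from baseline, and non-responsive (inactive) otherwise. Assay methods varied by source, often transient mammalian cell-line luciferase assays. Recorded details include cell line, G-protein, co-transfected protein and tags.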
# Target sequence in this assay (as listed by the source): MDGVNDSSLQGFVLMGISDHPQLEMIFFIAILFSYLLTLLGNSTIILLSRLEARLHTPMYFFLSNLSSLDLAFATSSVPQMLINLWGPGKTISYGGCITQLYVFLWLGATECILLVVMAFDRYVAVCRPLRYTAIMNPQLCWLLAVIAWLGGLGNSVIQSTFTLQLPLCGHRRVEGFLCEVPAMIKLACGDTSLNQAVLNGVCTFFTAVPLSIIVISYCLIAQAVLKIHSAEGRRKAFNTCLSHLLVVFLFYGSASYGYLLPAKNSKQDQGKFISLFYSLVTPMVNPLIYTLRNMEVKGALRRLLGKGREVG
# [2] = system: OR2C1; remark: listed apart in the source
# How it was run: as §1
# Target sequence in this assay (as listed by the source): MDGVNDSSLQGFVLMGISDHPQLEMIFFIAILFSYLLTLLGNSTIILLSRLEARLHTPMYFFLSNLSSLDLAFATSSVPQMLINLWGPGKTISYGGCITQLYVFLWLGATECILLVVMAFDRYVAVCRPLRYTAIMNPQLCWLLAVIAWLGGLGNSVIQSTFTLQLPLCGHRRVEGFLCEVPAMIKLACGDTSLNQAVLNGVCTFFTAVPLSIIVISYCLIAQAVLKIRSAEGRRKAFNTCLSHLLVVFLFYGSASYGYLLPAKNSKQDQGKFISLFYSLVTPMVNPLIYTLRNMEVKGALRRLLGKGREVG
# [3] = system: OR2C1; remark: listed apart in the source
# How it was run: as §1
# Target sequence in this assay (as listed by the source): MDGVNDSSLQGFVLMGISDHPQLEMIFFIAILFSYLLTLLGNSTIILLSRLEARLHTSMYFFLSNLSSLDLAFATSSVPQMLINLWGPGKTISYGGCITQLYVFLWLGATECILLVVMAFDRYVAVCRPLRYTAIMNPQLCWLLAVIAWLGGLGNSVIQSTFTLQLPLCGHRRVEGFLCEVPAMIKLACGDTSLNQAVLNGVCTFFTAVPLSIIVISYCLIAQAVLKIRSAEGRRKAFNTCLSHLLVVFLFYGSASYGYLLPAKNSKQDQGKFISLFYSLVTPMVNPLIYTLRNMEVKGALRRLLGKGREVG
# [4] = system: OR2C1; remark: listed apart in the source
# How it was run: as §1
# Target sequence in this assay (as listed by the source): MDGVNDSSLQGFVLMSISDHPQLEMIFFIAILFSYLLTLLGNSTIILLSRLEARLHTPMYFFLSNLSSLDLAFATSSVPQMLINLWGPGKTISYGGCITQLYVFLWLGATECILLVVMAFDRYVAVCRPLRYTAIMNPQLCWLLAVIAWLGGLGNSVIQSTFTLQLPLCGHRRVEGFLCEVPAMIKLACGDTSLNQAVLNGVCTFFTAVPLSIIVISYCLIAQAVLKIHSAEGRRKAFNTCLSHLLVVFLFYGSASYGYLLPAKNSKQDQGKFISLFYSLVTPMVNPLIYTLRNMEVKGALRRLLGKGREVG
# [5] = system: OR2C1; remark: listed apart in the source
# How it was run: as §1
# Target sequence in this assay (as listed by the source): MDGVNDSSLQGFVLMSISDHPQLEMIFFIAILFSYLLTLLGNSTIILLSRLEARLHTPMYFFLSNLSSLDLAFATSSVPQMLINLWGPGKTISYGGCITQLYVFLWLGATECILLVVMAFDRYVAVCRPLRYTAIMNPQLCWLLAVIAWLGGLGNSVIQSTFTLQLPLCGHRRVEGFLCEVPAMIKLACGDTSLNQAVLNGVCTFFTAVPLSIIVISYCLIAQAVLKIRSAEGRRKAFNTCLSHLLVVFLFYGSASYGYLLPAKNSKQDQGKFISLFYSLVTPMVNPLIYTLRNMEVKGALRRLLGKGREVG
# [6] = system: OR2C1; remark: listed apart in the source
# How it was run: as §1
# Target sequence in this assay (as listed by the source): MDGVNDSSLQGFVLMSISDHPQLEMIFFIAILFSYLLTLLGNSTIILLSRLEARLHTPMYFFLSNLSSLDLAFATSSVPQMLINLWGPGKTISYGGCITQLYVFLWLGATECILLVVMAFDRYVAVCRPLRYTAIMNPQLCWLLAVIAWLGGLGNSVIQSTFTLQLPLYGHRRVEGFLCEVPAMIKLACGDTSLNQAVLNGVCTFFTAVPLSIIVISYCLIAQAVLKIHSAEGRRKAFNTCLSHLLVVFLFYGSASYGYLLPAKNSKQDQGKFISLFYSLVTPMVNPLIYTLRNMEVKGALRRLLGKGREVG
# [7] = system: OR2C3
# How it was run: as §1
# Target sequence in this assay (as listed by the source): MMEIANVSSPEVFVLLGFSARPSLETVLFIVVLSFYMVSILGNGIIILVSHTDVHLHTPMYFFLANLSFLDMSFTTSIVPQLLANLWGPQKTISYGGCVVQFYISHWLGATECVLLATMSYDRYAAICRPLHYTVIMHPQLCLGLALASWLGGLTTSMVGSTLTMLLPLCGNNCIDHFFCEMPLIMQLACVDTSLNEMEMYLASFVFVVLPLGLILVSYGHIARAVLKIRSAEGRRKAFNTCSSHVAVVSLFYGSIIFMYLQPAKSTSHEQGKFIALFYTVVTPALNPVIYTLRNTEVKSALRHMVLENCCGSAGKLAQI
# [8] = system: OR2C3; remark: listed apart in the source
# How it was run: as §1
# Target sequence in this assay (as listed by the source): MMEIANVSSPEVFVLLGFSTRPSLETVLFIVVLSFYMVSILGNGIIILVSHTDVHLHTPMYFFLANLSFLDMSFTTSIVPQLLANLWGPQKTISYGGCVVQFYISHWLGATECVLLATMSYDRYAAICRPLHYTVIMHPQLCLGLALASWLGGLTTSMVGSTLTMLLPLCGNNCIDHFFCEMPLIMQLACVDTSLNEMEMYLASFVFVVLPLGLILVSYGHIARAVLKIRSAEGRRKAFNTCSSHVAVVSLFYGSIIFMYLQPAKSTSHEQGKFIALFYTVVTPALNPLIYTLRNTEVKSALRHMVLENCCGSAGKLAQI
# [9] = molecular target: OR2D2 (Homo sapiens) (UniProt Q9H210)
# How it was run: as §1
# [10] = molecular target: OR2C3 (Homo sapiens) (UniProt Q8N628)
# How it was run: as §1
# Chain of OR2D2 (Homo sapiens) (Q9H210 whole entry): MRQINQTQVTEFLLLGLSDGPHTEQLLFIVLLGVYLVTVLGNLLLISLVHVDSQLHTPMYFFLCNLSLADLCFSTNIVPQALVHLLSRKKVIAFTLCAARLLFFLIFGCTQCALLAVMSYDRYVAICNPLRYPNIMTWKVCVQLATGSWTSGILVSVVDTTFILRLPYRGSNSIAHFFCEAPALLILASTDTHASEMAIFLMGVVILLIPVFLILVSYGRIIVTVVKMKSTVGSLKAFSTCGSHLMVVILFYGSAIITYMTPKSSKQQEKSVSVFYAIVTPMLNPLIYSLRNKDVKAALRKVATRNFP
# Chain of OR2C3 (Homo sapiens) (Q8N628 whole entry): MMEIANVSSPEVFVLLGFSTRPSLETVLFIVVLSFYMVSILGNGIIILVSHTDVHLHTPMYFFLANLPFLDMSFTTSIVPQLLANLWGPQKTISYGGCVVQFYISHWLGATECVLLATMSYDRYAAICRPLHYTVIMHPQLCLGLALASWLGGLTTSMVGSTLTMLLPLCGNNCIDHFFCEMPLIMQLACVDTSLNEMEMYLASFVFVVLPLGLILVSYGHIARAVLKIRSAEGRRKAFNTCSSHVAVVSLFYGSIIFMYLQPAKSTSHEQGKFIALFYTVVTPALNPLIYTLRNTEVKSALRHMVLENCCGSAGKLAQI
smiles,measurement,setting,value
O=CC=Cc1ccccc1,odorant receptor agonist call,[1],inactive
same,odorant receptor agonist call,[2],inactive
same,odorant receptor agonist call,[3],inactive
same,odorant receptor agonist call,[4],inactive
same,odorant receptor agonist call,[5],active
same,odorant receptor agonist call,[6],active
C=CCOC(=O)Cc1ccccc1,odorant receptor agonist call,[2],inactive
same,odorant receptor agonist call,[7],inactive
same,odorant receptor agonist call,[8],inactive
same,odorant receptor agonist call,[9],inactive
Cc1c([N+](=O)[O-])c(C)c([N+](=O)[O-])c(C(C)(C)C)c1[N+](=O)[O-],odorant receptor agonist call,[10],inactive
same,odorant receptor agonist call,[9],inactive
